In ChEMBL document CHEMBL4765315, “Discovery of IAP-recruiting BCL-X PROTACs as potent degraders across multiple cancer cell lines” (Eur J Med Chem, 2020):
pIC50: −log10 of the molar value. Active and inactive are the calls of the source. The rule behind the calls is not given here.

Key:
[1] = Antiproliferative activity against human MyLa1929 cells assessed as cell viability measured after 72 hrs by MTS assay; assay type: functional, cell-based; details: for pIC50: Homo sapiens, MyLa1929, 72 h, read-out: IC50; for IC50: myla1929
Outline: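 MTS tetrazolium read-out of viability after 72 h continuous exposure. MyLa 1929 seeded at 1×10^5 cells per well; EC50/IC50 fitted from concentration–response curves. For MyLa 1929, values are means of at least two independent experiments.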

[2] = test system: Bcl-2-like protein 1/E3 ubiquitin-protein ligase XIAP (Homo sapiens); test: Protac activity at BCL-XL/XIAP E3 ligase in human MyLa1929 cells assessed as degradation of BCL-XL by measuring remaining protein at 500 nM measured after 16 hrs by Western blot analysis (reference value: 100%)
MOLT-4 = test: Antiproliferative activity against human MOLT-4 cells assessed as cell viability measured after 72 hrs by MTS assay; assay type: functional, cell-based
[3] = target: Protein cereblon/Bcl-2-like protein 1 (Homo sapiens) (UniProt Q07817+Q96SW2); test: Protac activity at BCL-XL/CRBN in human MyLa1929 cells assessed as degradation of BCL-XL at 0.01 to 3 uM measured after 16 hrs by western blot analysis; assay type: cell-based; details: dose 0.01-3 µM
Sequence of Protein cereblon/Bcl-2-like protein 1 (Homo sapiens) (Q07817 whole entry, looked up): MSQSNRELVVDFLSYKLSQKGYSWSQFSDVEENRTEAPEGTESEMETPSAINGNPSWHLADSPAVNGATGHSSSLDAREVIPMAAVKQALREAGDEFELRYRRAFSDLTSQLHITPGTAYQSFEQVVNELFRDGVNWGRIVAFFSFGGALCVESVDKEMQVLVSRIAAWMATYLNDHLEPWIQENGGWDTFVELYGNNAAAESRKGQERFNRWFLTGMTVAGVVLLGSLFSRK
Sequence of Protein cereblon/Bcl-2-like protein 1 (Homo sapiens) (Q96SW2 whole entry, looked up): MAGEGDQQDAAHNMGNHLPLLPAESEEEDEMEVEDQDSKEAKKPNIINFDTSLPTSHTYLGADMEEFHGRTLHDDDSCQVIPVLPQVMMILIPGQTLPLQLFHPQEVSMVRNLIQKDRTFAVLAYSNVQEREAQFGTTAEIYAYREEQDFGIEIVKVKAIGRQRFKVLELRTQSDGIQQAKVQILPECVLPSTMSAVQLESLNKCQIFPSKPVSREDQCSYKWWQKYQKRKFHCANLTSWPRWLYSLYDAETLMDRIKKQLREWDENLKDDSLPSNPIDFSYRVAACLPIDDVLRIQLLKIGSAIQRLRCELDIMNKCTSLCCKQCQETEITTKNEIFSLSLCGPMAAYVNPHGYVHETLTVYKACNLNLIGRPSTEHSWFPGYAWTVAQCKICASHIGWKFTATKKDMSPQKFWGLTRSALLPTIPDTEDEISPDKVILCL
Outline: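 MyLa 1929 cells treated 16 h with compound (single 500 nM or concentration series), then harvested for immunoblot. Membranes blocked in 5% milk/TBS-Tween, primary antibody overnight at 4 °C, HRP secondary, ECL detection. BCL-XL band normalized to β-actin by densitometry; reported as % protein remaining versus vehicle.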

[4] = Selectivity ratio of IC50 for human platelets to IC50 for human MyLa1929 cells
Outline: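 Platelets were isolated from platelet-rich plasma in acid citrate buffer with PGE1 (1 µM) and apyrase (0.2 units/mL) at final concentration. They were adjusted to 2 × 10^8/mL in HEPES Tyrode's buffer with 10% FBS, PGE1 and apyrase, then treated for 48 h and read by MTS. MyLa 1929 cells (1×10^5 per well) were treated for 72 h and read by MTS, with IC50 from at least two independent experiments. The ratio is platelet IC50 over MyLa 1929 IC50.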

Platelet = test: Cytotoxicity against human platelet assessed as cell viability measured after 48 hrs by MTS assay
WI-38 = test: Cytotoxicity against human WI-38 cells assessed as cell viability measured after 72 hrs by MTS assay; assay type: cell-based; details: WI-38, 72 h

SMILES | Remaining BCL-XL protein [2] [%] | pIC50 [1] | further results
CN[C@@H](C)C(=O)N[C@@H](C(=O)N1CCC[C@H]1c1nc(C(=O)c2cccc(OCCCCCC(=O)N3CCN(CC[C@H](CSc4ccccc4)Nc4ccc(S(=O)(=O)NC(=O)c5ccc(N6CCN(CC7=C(c8ccc(Cl)cc8)CCC(C)(C)C7)CC6)cc5)cc4S(=O)(=O)C(F)(F)F)CC3)c2)cs1)C1CCCCC1 | 104 | < 5.00 | 
CN[C@@H](C)C(=O)N[C@@H](C(=O)N1CCC[C@H]1c1nc(C(=O)c2cccc(OCCOCCOCCOCCOCC(=O)N3CCN(CC[C@H](CSc4ccccc4)Nc4ccc(S(=O)(=O)NC(=O)c5ccc(N6CCN(CC7=C(c8ccc(Cl)cc8)CCC(C)(C)C7)CC6)cc5)cc4S(=O)(=O)C(F)(F)F)CC3)c2)cs1)C1CCCCC1 | 29 | 7.12 | 
CN[C@@H](C)C(=O)N[C@H]1CCO[C@H]2CC(C)(C)[C@@H](C(=O)N[C@@H]3CCCc4cc(O)ccc43)N2C1=O |  | < 5.00 | 
CN(CCOCCOCCOCCNc1cccc2c1C(=O)N(C1CCC(=O)NC1=O)C2=O)CC[C@H](CSc1ccccc1)Nc1ccc(S(=O)(=O)NC(=O)c2ccc(N3CCN(CC4=C(c5ccc(Cl)cc5)CCC(C)(C)C4)CC3)cc2)cc1S(=O)(=O)C(F)(F)F (stereo partly specified) |  |  | IC50 [1]: Active; Activity (MOLT-4): Active
O=C1CCC(N2C(=O)c3cccc(NCCOCCOCc4cn(CCCC(=O)N5CCN(CC#Cc6ccc(OCCCc7sc(N8CCc9cccc(C(=O)Nc%10nc%11ccccc%11s%10)c9C8)nc7C(=O)O)c(F)c6)CC5)nn4)c3C2=O)C(=O)N1 (stereo unspecified) |  |  | Activity [3]: Active; IC50 [1]: Active; Activity (MOLT-4): Active
CN[C@@H](C)C(=O)N[C@@H](C(=O)N1CCC[C@H]1c1nc(C(=O)c2cccc(OCCCCC(=O)N3CCN(CC[C@H](CSc4ccccc4)Nc4ccc(S(=O)(=O)NC(=O)c5ccc(N6CCN(CC7=C(c8ccc(Cl)cc8)CCC(C)(C)C7)CC6)cc5)cc4S(=O)(=O)C(F)(F)F)CC3)c2)cs1)C1CCCCC1 | 80 | 5.71 | 
CN[C@@H](C)C(=O)N[C@@H](C(=O)N1CCC[C@H]1c1nc(C(=O)c2cccc(OCCCCCCC(=O)N3CCN(CC[C@H](CSc4ccccc4)Nc4ccc(S(=O)(=O)NC(=O)c5ccc(N6CCN(CC7=C(c8ccc(Cl)cc8)CCC(C)(C)C7)CC6)cc5)cc4S(=O)(=O)C(F)(F)F)CC3)c2)cs1)C1CCCCC1 | 108 | < 5.00 | 
CC1(C)CCC(c2ccc(Cl)cc2)=C(CN2CCN(c3ccc(C(=O)NS(=O)(=O)c4ccc(N[C@H](CCN5CCOCC5)CSc5ccccc5)c(S(=O)(=O)C(F)(F)F)c4)cc3)CC2)C1 [NAVITOCLAX] |  | 7.30 | Ratio IC50 [4]: 137; pIC50 (Platelet): 6.72; pIC50 (WI-38): 5.09

Continued, in another order:

Remaining BCL-XL protein [2] [%] | SMILES | pIC50 [1] | further results
60 | CN[C@@H](C)C(=O)N[C@@H](C(=O)N1CCC[C@H]1c1nc(C(=O)c2cccc(OCCOCCOCC(=O)N3CCN(CC[C@H](CSc4ccccc4)Nc4ccc(S(=O)(=O)NC(=O)c5ccc(N6CCN(CC7=C(c8ccc(Cl)cc8)CCC(C)(C)C7)CC6)cc5)cc4S(=O)(=O)C(F)(F)F)CC3)c2)cs1)C1CCCCC1 | 6.84 | 
55 | CN[C@@H](C)C(=O)N[C@@H](C(=O)N1CCC[C@H]1c1nc(C(=O)c2cccc(OCCCC(=O)N3CCN(CC[C@H](CSc4ccccc4)Nc4ccc(S(=O)(=O)NC(=O)c5ccc(N6CCN(CC7=C(c8ccc(Cl)cc8)CCC(C)(C)C7)CC6)cc5)cc4S(=O)(=O)C(F)(F)F)CC3)c2)cs1)C1CCCCC1 | 6.00 | 
59 | CN[C@@H](C)C(=O)N[C@@H](C(=O)N1CCC[C@H]1c1nc(C(=O)c2cccc(OCCOCCOCCOCc3cn(CCCC(=O)N4CCN(CC[C@H](CSc5ccccc5)Nc5ccc(S(=O)(=O)NC(=O)c6ccc(N7CCN(CC8=C(c9ccc(Cl)cc9)CCC(C)(C)C8)CC7)cc6)cc5S(=O)(=O)C(F)(F)F)CC4)nn3)c2)cs1)C1CCCCC1 | 6.83 | 
31 | CN[C@@H](C)C(=O)N[C@@H](C(=O)N1CCC[C@H]1c1nc(C(=O)c2cccc(OCCOCCOCc3cn(CCCC(=O)N4CCN(CC[C@H](CSc5ccccc5)Nc5ccc(S(=O)(=O)NC(=O)c6ccc(N7CCN(CC8=C(c9ccc(Cl)cc9)CCC(C)(C)C8)CC7)cc6)cc5S(=O)(=O)C(F)(F)F)CC4)nn3)c2)cs1)C1CCCCC1 | 6.80 | 
